Converted amounts (≈) assume the structure as drawn. Bridge positions count the residues as written; N and C are the ends. Square brackets hold non-standard residues; d marks the D form. Peptide text beside a SMILES is read from it. * marks the point of attachment. Phe(4-NH2) = Nc1ccc(C[C@H](N)C(=O)O)cc1; hSer = N[C@@H](CCO)C(=O)O; Octanoyl = CCCCCCCC(=O)*; Dab = NCC[C@H](N)C(=O)O
How the values were obtained:
[1] = tested on: Acinetobacter baumannii; assay: Antibacterial activity against clinical isolate carbapenem and polymyxin resistant Acinetobacter baumannii Ptyela 100734512:2 after 18 hrs by 2 fold serial dilution method; type: functional; conditions: Ptyela 100734512:2, 18 h
Method in brief: (§1)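 Polymyxin-resistant clinical isolates were grown overnight at 37 °C in NB or MHB with shaking, diluted 50-fold in MHB and grown 1.5–3 h to mid-log phase. The inoculum was 5×10^5 CFU/mL. Compounds were 2-fold broth serial dilutions, final 32 to 0.015 μg/mL; the polymyxin controls ran 128–0.06 μg/mL. The MIC was the lowest concentration with no visible growth after 18 h at 37 °C.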

[2] = tested on: Klebsiella pneumoniae; assay: Antibacterial activity against Klebsiella pneumoniae ATCC BAA-2146 expressing NDM-1 after 18 hrs by 2 fold serial dilution method; type: functional; conditions: ATCC BAA-2146, 18 h
Method in brief: (§2)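 Overnight cultures at 37 °C in nutrient or Mueller Hinton broth with shaking were diluted 50-fold in MHB and grown 1.5–3 h to mid-log phase. The inoculum was 5×10^5 CFU/mL in MHB. Compounds were 2-fold serially diluted, final 32 to 0.015 μg/mL. After 18 h at 37 °C, the MIC was read visually as the lowest concentration with no visible growth.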

[3] = tested on: Acinetobacter baumannii; assay: Antibacterial activity against Acinetobacter baumannii ATCC 19606 after 18 hrs by 2 fold serial dilution method; type: functional; conditions: ATCC 19606, 18 h
Method in brief: (§3)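 Overnight cultures in nutrient or Mueller Hinton broth at 37 °C with shaking, diluted 50-fold into fresh MHB and grown 1.5–3 h to mid-log. Inoculum 5×10^5 CFU/mL in 2-fold serial dilutions, final range 32 to 0.015 μg/mL. MIC read visually after 18 h at 37 °C as the lowest concentration with no visible growth.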

[4] = Cytotoxicity against human HepG2 cells after 24 hrs by resazurin assay; type: cell-based; conditions: HepG2 cells
[5] = tested on: Klebsiella pneumoniae; assay: Antibacterial activity against clinical isolate carbapenem and polymyxin resistant Klebsiella pneumoniae Koprana 100650661:1 after 18 hrs by 2 fold serial dilution method; type: functional; conditions: Koprana 100650661:1, 18 h; method in brief: as §1
[6] = tested on: Klebsiella pneumoniae; assay: Antibacterial activity against clinical isolate carbapenem and polymyxin resistant Klebsiella pneumoniae 138-16357-20362 after 18 hrs by 2 fold serial dilution method; type: functional; conditions: 138-16357-20362, 18 h; method in brief: as §1
[7] = tested on: Pseudomonas aeruginosa; assay: Antibacterial activity against Pseudomonas aeruginosa ATCC 27853 after 18 hrs by 2 fold serial dilution method; type: functional; conditions: ATCC 27853, 18 h; method in brief: as §3
[8] = tested on: Staphylococcus aureus; assay: microbe, parasite or virus in culture; conditions: ATCC 25923, 18 h
[9] = tested on: Klebsiella pneumoniae; assay: Antibacterial activity against Klebsiella pneumoniae ATCC 13883 after 18 hrs by 2 fold serial dilution method; type: functional; conditions: ATCC 13883, 18 h; method in brief: as §3
[10] = tested on: Klebsiella pneumoniae; assay: Antibacterial activity against multidrug resistant Klebsiella pneumoniae ATCC 700603 after 18 hrs by 2 fold serial dilution method; type: functional; conditions: Klebsiella pneumoniae, 700603, 18 h; method in brief: as §2
[11] = tested on: Pseudomonas aeruginosa; assay: Antibacterial activity against clinical isolate polymyxin resistant Pseudomonas aeruginosa PA9704 after 18 hrs by 2 fold serial dilution method; type: functional; conditions: PA9704, 18 h; method in brief: as §1
[12] = tested on: Pseudomonas aeruginosa; assay: Antibacterial activity against clinical isolate polymyxin resistant Pseudomonas aeruginosa FADDI-PA070 after 18 hrs by 2 fold serial dilution method; type: functional; conditions: FADDI-PA070, 18 h; method in brief: as §1
[13] = tested on: Escherichia coli; assay: Antibacterial activity against Escherichia coli ATCC 25922 after 18 hrs by 2 fold serial dilution method; type: functional; conditions: ATCC 25922, 18 h; method in brief: as §3

| SMILES | MIC [1] | MIC [2] | MIC [3] | CC50 at 24 h [4] | MIC [5] | MIC [6] | MIC [7] | MIC [8] | MIC [9] | MIC [10] | MIC [11] | MIC [12] | MIC [13] |
| --- | --- | --- | --- | --- | --- | --- | --- | --- | --- | --- | --- | --- | --- |
| CCCCCCCC(=O)N[C@@H](CCN)C(=O)N[C@H](C(=O)N[C@@H](CCN)C(=O)N[C@H]1CCNC(=O)[C@H]([C@@H](C)O)NC(=O)[C@H](CCN)NC(=O)[C@H](CCNC(=O)[C@@H](N)CCC(=O)O)NC(=O)[C@H](CC(C)C)NC(=O)[C@@H](Cc2ccccc2)NC(=O)[C@H](CCN)NC1=O)[C@@H](C)O (Octanoyl-[Dab]T[Dab][Dab][Dab][dF]L[Dab](Glu)[Dab]T; lactam 4-C) | > 32 µg/mL | 4 µg/mL (≈ 3.03 µM) | 4 µg/mL (≈ 3.03 µM) | > 300 µM | > 32 µg/mL | > 32 µg/mL | 8 µg/mL (≈ 6.07 µM) | > 32 µg/mL | 8 µg/mL (≈ 6.07 µM) | 4 µg/mL (≈ 3.03 µM) | > 32 µg/mL | > 32 µg/mL | 1 µg/mL (≈ 0.758 µM) |
| CCCCCCCC(=O)N[C@@H](CCN)C(=O)N[C@H](C(=O)N[C@@H](CCN)C(=O)N[C@H]1CCNC(=O)[C@H]([C@@H](C)O)NC(=O)[C@H](CCCNC(=N)N)NC(=O)[C@H](CCN)NC(=O)[C@H](CC(C)C)NC(=O)[C@@H](Cc2ccccc2)NC(=O)[C@H](CCN)NC1=O)[C@@H](C)O (Octanoyl-[Dab]T[Dab][Dab][Dab][dF]L[Dab]RT; lactam 4-C) | > 32 µg/mL | 4 µg/mL (≈ 3.21 µM) | 32 µg/mL (≈ 25.7 µM) | > 300 µM | > 32 µg/mL | > 32 µg/mL | 1 µg/mL (≈ 0.803 µM) | > 32 µg/mL | > 32 µg/mL | 8 µg/mL (≈ 6.42 µM) | > 32 µg/mL | > 32 µg/mL | 16 µg/mL (≈ 12.8 µM) |
| CCCCCCCC(=O)N[C@@H](CCN)C(=O)N[C@H](C(=O)N[C@@H](CCN)C(=O)N[C@H]1CCNC(=O)[C@H]([C@@H](C)O)NC(=O)[C@H](CCNC(=O)[C@@H](N)CCC(=O)O)NC(=O)[C@H](CCN)NC(=O)[C@H](CC(C)C)NC(=O)[C@@H](Cc2ccccc2)NC(=O)[C@H](CCN)NC1=O)[C@@H](C)O (Octanoyl-[Dab]T[Dab][Dab][Dab][dF]L[Dab][Dab](Glu)T; lactam 4-C) | > 32 µg/mL | 4 µg/mL (≈ 3.03 µM) | 16 µg/mL (≈ 12.1 µM) | > 300 µM | > 32 µg/mL | > 32 µg/mL | 8 µg/mL (≈ 6.07 µM) | > 32 µg/mL | 16 µg/mL (≈ 12.1 µM) | 4 µg/mL (≈ 3.03 µM) | > 32 µg/mL | > 32 µg/mL | 4 µg/mL (≈ 3.03 µM) |
| CCCCCCCC(=O)N[C@@H](CCN)C(=O)N[C@H](C(=O)N[C@@H](CCN)C(=O)N[C@H]1CCNC(=O)[C@H]([C@@H](C)O)NC(=O)[C@H](Cc2ccc(N)cc2)NC(=O)[C@H](CCN)NC(=O)[C@H](CC(C)C)NC(=O)[C@@H](Cc2ccccc2)NC(=O)[C@H](CCN)NC1=O)[C@@H](C)O (Octanoyl-[Dab]T[Dab][Dab][Dab][dF]L[Dab][Phe(4-NH2)]T; lactam 4-C) | > 32 µg/mL | 16 µg/mL (≈ 12.8 µM) | > 32 µg/mL | > 300 µM | > 32 µg/mL | > 32 µg/mL | 32 µg/mL (≈ 25.6 µM) | > 32 µg/mL | > 32 µg/mL | 16 µg/mL (≈ 12.8 µM) | > 32 µg/mL | > 32 µg/mL | 16 µg/mL (≈ 12.8 µM) |
| CCCCCCCC(=O)N[C@@H](CCN)C(=O)N[C@H](C(=O)N[C@@H](CCN)C(=O)N[C@H]1CCNC(=O)[C@H]([C@@H](C)O)NC(=O)[C@H](CCN)NC(=O)[C@H](CCO)NC(=O)[C@H](CC(C)C)NC(=O)[C@@H](Cc2ccccc2)NC(=O)[C@H](CCN)NC1=O)[C@@H](C)O (Octanoyl-[Dab]T[Dab][Dab][Dab][dF]L[hSer][Dab]T; lactam 4-C) | > 32 µg/mL | 2 µg/mL (≈ 1.68 µM) | 8 µg/mL (≈ 6.72 µM) | > 300 µM | > 32 µg/mL | > 32 µg/mL | 4 µg/mL (≈ 3.36 µM) | > 32 µg/mL | > 32 µg/mL | 2 µg/mL (≈ 1.68 µM) | > 32 µg/mL | > 32 µg/mL | 1 µg/mL (≈ 0.84 µM) |

— ChEMBL document CHEMBL3774373, “Activity and Predicted Nephrotoxicity of Synthetic Antibiotics Based on Polymyxin B” (J Med Chem, 2016)
